Assay results of several laboratories.
Lines come from different studies, so protocols differ.
Matrix: plasma

`O=[N+]([O-])c1cccc2[nH]c(CNc3nc(N4CCOCC4)nc4c3ncn4-c3ccsc3)nc12` gave a bioavailability of 0% (mouse; intravenous, 1 mg/kg).
`Cc1c(C(=O)Nc2ccccc2)sc(N)c1C(N)=O` gave a bioavailability of 34% (male CD-1 mouse; oral, 10 mg/kg).
The bioavailability of `CC[C@H](C)[C@@H]1NC(=O)[C@@](C)(NC(=O)[C@H](CCCNC(=N)N)NC(=O)[C@H](CC(C)C)NC(=O)[C@@H](NC(=O)[C@H](CCC(N)=O)NC(=O)[C@H](CC(C)C)NC(C)=O)[C@@H](C)O)CCCC=CCCC[C@@](C)(C(=O)N[C@@H](CC(C)C)C(=O)N[C@@H](Cc2ccc3ccccc3c2)C(N)=O)NC(=O)[C@H](CCCNC(=N)N)NC(=O)[C@H](CCC(N)=O)NC1=O` is reported as 20.6% (male BALB/c mouse; intramuscular, 5 mg/kg).
For `COc1nc(-c2cc(C)c(N[C@@H](C)c3ccc(F)cc3)nn2)ccc1-n1cnc(C)c1`, the bioavailability was 63.1% (male CD-1 mouse; oral, 5 mg/kg, single dose).
With `Nc1ncc(-c2ccncc2)nc1Nc1ccc2[nH]ccc2c1` the bioavailability was 89% (male C57BL/6 mouse; oral, 30 mg/kg).
For `CCCCCCCC(=O)N[C@H](CN1CCCC1)[C@H](O)c1ccc2c(c1)OCCO2`, the bioavailability was < 1% (CD-1 mouse; oral, 10 mg/kg).
`CCOc1ccc(Cc2cc([C@@H]3O[C@H](CO)[C@@H](O)[C@H](O)[C@H]3O)ccc2Cl)cc1` has a bioavailability of 67% (male C57BL/6 mouse; oral, 1 mg/kg).
The bioavailability of `O=C1Nc2cc(F)cc(F)c2C(=O)CCc2ccccc21` is reported as ~20% (male Swiss mouse; oral).
`O=C(CC1Cc2ccccc2C1)N[C@H](CN1CCCC1)[C@H](O)c1ccc(OC(F)(F)F)cc1` gave a bioavailability of 34% (CD-1 mouse; oral, 10 mg/kg).
`Oc1ccc(C(c2ccc(O)cc2)(C(F)(F)F)C(F)(F)F)cc1` has a bioavailability of 3 to 6% (mouse; oral, 34 mg/kg, single dose).
The bioavailability of `COc1nc2[nH]c(C(F)(F)F)nc2nc1Nc1ccc(OC(F)(F)F)cc1F` is reported as 21% (C57BL/6 mouse; oral, 10 mg/kg).
`CN1CCc2c(c3ccccc3n2Cc2ccc(C(=O)NO)cc2)C1` has a bioavailability of ~6% (male CD-1 mouse; oral, 30 mg/kg).
For `CCc1cc(OC)c2nccc(N3CCc4c(cc(Cn5ccnc5)cc4-c4cn(C)nc4C(F)(F)F)C3=O)c2c1`, the bioavailability was 135% (male CD-1 mouse; oral, 150 mg/kg).
The bioavailability of `CCc1ccc(Cc2cc([C@@H]3O[C@H](CO)[C@@H](O)[C@H](O)[C@H]3O)cc3c2CCC3)cc1` is reported as > 100% (male C57BL/6 mouse; oral, 3 mg/kg).
The bioavailability of `C=CC(=O)Nc1cccc(Nc2nc(Nc3ccc(N4CCN(C(C)=O)CC4)cc3OC)ncc2C(F)(F)F)c1` is reported as 65% (female mouse; oral, 20 mg/kg).
The bioavailability of `N[C@@H](CSSC[C@H](N)C(=O)O)C(=O)O` is reported as 18.6% (Kunming mouse; oral, 25 mg/kg).
The bioavailability of `CNC(=O)c1cc(OC)cc2c(N3CCc4c(cc(Cn5ccnc5)cc4-c4cn(C)nc4C(F)(F)F)C3=O)ccnc12` is reported as 263% (male CD-1 mouse; oral, 50 mg/kg).
The bioavailability of `COc1cc2ccccc2cc1C(=O)NC(=S)Nc1ccc(-c2nc3ccccc3[nH]2)cc1` is reported as < 1% (mouse; oral, 5 mg/kg).
With `CC(C)(Nc1nc(-c2ccccn2)nc2ccccc12)c1ccccn1` the bioavailability was 102% (female BALB/c mouse; oral, 50 mg/kg).
`CC(C)(C)c1cc(NC(=O)Nc2ccc(Oc3ccnc4[nH]c(=O)cnc34)cc2F)n(-c2ccccc2)n1` gave a bioavailability of 54% (BALB/c mouse; oral, 10 mg/kg).
With `NC[C@@H]1O[C@H](O[C@H]2[C@@H](O)[C@H](O[C@@H]3[C@@H](O)[C@H](N)C[C@H](N)[C@H]3O[C@H]3O[C@H](CO)[C@@H](O)[C@H](O)[C@H]3N)O[C@@H]2CO)[C@H](N)[C@@H](O)[C@@H]1O` the bioavailability was 0.3% (male BALB/c mouse; oral, 500 mg/kg).
With `CCc1cc(C(=O)NC)c2nccc(N3CCc4c(cc(Cn5ccnc5)cc4-c4cn(C)nc4C(F)(F)F)C3=O)c2c1` the bioavailability was 252% (male CD-1 mouse; oral, 150 mg/kg).
The bioavailability of `COc1cc(N2CCN(C)CC2)ccc1Nc1ncc2c(n1)N(C)c1ccccc1C(=O)N2CC(F)(F)F` is reported as 81% (male Swiss mouse; oral, 10 mg/kg).
`COc1ccc2nccc(N3CCc4c(cc(Cn5ccnc5)cc4-c4cn(C)nc4C(F)(F)F)C3=O)c2c1` has a bioavailability of 34% (male CD-1 mouse; oral, 10 mg/kg).
For `C=CC(=O)N1CC2CC(n3nc(-c4ccc(C(=O)Nc5ccccn5)cc4)c4c(N)ncnc43)CC2C1` (stereo not drawn), the bioavailability was 47% (male BALB/c mouse; oral, 3 mg/kg).
For `Cc1ccc2cncc(N3CCc4c(cc(Cn5ccnc5)cc4-c4cn(C)nc4C(F)(F)F)C3=O)c2c1`, the bioavailability was 56% (male CD-1 mouse; oral, 50 mg/kg).
`O=C(Nc1nccs1)C(c1cc(F)ccc1O)N1Cc2ccccc2C1=O` (stereo not drawn) has a bioavailability of 26% (mouse; oral, 20 mg/kg).
